Experimental findings from PMC4353613 (Structure (London, England : 1993), 2014) are described below.

For one experiment, the system named is rat stomach fundus. The experiment in a line: Gastric contraction assay. The following applies: for biological activity in fundus strip contraction: concentrations up to 10μM.
The target of another experiment is T1, human C3aR1 (Homo sapiens, UniProt Q16581).
T1 sequence (Q16581 1-482): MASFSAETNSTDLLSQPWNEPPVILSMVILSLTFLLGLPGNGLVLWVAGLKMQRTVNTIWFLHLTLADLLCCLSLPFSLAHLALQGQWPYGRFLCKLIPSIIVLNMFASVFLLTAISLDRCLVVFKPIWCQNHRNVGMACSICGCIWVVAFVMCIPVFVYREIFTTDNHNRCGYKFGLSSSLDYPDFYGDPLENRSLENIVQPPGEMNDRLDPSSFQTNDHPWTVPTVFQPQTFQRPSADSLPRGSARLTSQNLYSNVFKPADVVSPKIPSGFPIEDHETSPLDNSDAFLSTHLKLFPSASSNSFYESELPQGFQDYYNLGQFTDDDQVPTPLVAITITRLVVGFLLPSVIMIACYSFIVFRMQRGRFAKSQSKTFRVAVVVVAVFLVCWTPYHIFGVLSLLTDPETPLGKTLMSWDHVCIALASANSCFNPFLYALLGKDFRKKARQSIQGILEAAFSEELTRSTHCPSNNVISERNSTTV
The experiment in a line: β-arrestin recruitment assay in HTLA cells transfected with the C3aR1 receptor. The experiment is classed as cell-based. The conditions noted are these: for EC50 times lower than that of C3a: human C3aR1, relative to C3a.

In another experiment the test system is 3T3L1 adipocytes. The experiment in a line: Lipolysis assay in 3T3L1 adipocytes. It counts as cell-based, mouse. The conditions noted are these: with isoproterenol, 3 hours incubation at 37°C. The essentials:
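Adipocytes at day 8 of differentiation in 6-well plates. Starved 3 h in KRH with 1% BSA, then exposed to test compound with or without agonists/antagonists in KRH with 4% BSA. Media collected and heated at 60°C for 20 min to stop enzyme activity. Cells kept for protein content, or trypsinised for diameter and viability. At least three independent replicates.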

The test system of another experiment is AMPK phosphorylation. The experiment in a line: AMPK phosphorylation, western blotting in 3T3L1 adipocytes. The experiment is classed as cell-based, mouse. The conditions noted are these: anti-Phospho-AMPK(Thr172) western blot. Put shortly: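 3T3-L1 cells from ATCC, differentiated to adipocytes with fetal bovine serum, dexamethasone, methylisobutylxanthine and insulin. Extracts (about 5×10^5 cells) taken up in SDS reducing sample buffer and run on NuPAGE. Primary antibody overnight at 4°C; tubulin as loading probe; peroxidase-coupled donkey secondaries. Semi-quantitative densitometry; ANOVA with Tukey post hoc tests.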

Another experiment relates to C3aR1 receptor. In words: Photoaffinity cross-linking of modified TLQP-21 peptide. The experiment is classed as binding, mouse. The following applies: membranes from 3T3 cells, UV 365 nm 30 min; Figure 1B.

As for HFHHALPPAR [HFHH-10], the “biological activity (response) in fundus strip contraction” value (“biological activity (response)” for short) is given as ~ 3% with rat stomach fundus (3μM, compared to mouse TLQP-21); 62% with rat stomach fundus (6μM); 75% in the experiment on rat stomach fundus (10μM).
On to TLQPPASSRRR [TLQP-11], for which the “biological activity in fundus strip contraction” value in the experiment on rat stomach fundus is reported as “zero response”.
As to `CC(C)C[C@H](NC(=O)[C@@H](N)[C@@H](C)O)C(=O)N[C@@H](CCC(N)=O)C(=O)N1CCC[C@H]1C(=O)N1CCC[C@H]1C(=O)N[C@@H](C)C(=O)N[C@@H](CO)C(=O)N[C@@H](CO)C(=O)N[C@@H](CCCNC(=N)N)C(=O)N[C@@H](CCCNC(=N)N)C(=O)N[C@@H](CCCNC(=N)N)C(=O)N[C@@H](Cc1c[nH]cn1)C(=O)N[C@@H](Cc1ccccc1)C(=O)N[C@@H](Cc1c[nH]cn1)C(=O)N[C@@H](Cc1c[nH]cn1)C(=O)N[C@@H](C)C(=O)N[C@@H](CC(C)C)C(=O)N1CCC[C@H]1C(=O)N1CCC[C@H]1C(=O)N[C@@H](C)C(=O)N[C@@H](CCCNC(=N)N)C(=O)O` [TLQP-21], the “EC50 times lower than that of C3a” value on human C3aR1 is “approximately 3 times”.
As for “C3a: human C3a peptide, first ligand identified for the C3aR1 [reference compound]”, the EC50 – broadly, the concentration at which the effect is half-maximal – with human C3aR1 (HTLA cells transfected with human C3aR1, Figure 1C) was found to be 3000 nM.
Regarding TLQPPASSRRRHFHHALPPAA [R21A], in the experiment on 3T3L1 adipocytes, the “potentiation of isoproterenol-induced lipolysis” value is “does not potentiate”. Besides, in the experiment with AMPK phosphorylation, the “potentiation of AMPK phosphorylation” value is recorded as “does not potentiate”. In the experiment on rat stomach fundus, the “biological activity in fundus strip contraction” value is listed as “complete loss of activity”. The “block of the activity of a subsequent infusion of TLQP-21 (C3aR1 antagonism)” value in the experiment with rat stomach fundus (fundus strips, mutant given before TLQP-21) was “does not block”.
Regarding TLQPPASSRRRHFHHALPAAR [P19A], the “biological activity (response)” value stood at 19% with rat stomach fundus (3μM, compared to mouse TLQP-21) and 35% with rat stomach fundus (6μM).
With `CC(C)C[C@H](NC(=O)[C@H](C)NC(=O)[C@H](CO)NC(=O)[C@@H]1CCCN1C(=O)[C@@H]1CCCN1C(=O)[C@H](CCC(N)=O)NC(=O)[C@H](CC(C)C)NC(=O)[C@@H](N)[C@@H](C)O)C(=O)N[C@@H](CCCNC(=N)N)C(=O)N[C@@H](CCCNC(=N)N)C(=O)N[C@@H](CCCNC(=N)N)C(=O)N[C@@H](Cc1c[nH]cn1)C(=O)N[C@@H](Cc1ccc(O)cc1)C(=O)N[C@@H](Cc1c[nH]cn1)C(=O)N[C@@H](Cc1c[nH]cn1)C(=O)N[C@@H](C)C(=O)N[C@@H](CC(C)C)C(=O)N1CCC[C@H]1C(=O)N1CCC[C@H]1C(=O)N[C@@H](CO)C(=O)N[C@@H](CCCNC(=N)N)C(=O)O` [human TLQP-21], the “EC50 times lower than that of C3a” value at human C3aR1 was “approximately 22 times”.
With `N=C(N)NCCC[C@H](NC(=O)COCC(c1ccccc1)c1ccccc1)C(=O)O` [SB290157], in the experiment on C3aR1 receptor, the “cross-linking efficiency of modified TLQP-21 peptide in presence of antagonist” value is given as “substantial reduction”.
On to TLQPPASSRRRHFHHALAPAR [P18A], for which the “biological activity (response)” value with rat stomach fundus (3μM, compared to mouse TLQP-21) is on record as ~ 65%.
